Measurements taken from ChEMBL document CHEMBL1123658, “1-(2-pyridinyl)piperazine derivatives with antianaphylactic, antibronchospastic, and mast cell stabilizing activities” (J Med Chem, 1987).

Experiments:
Cavia porcellus [1] = assay: Antibronchospatic activity determined by histamine stimulated bronchospasm inhibition in guinea pigs after(i.v.) administration; assay type: functional, Bronchiole
How it was run: (§1)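 Guinea pigs, Konzett–Rössler preparation. Bronchospasm was induced with histamine. Compound was given iv (1 mL/kg) 1 min before the agonist, dissolved in saline or saline with slight excess HCl or CH3SO3H (pH 3.5–4). Three doses were tested in duplicate, chosen to give 20–90% inhibition. ID75 was read graphically from log dose–response curves.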

Rattus norvegicus [2] = assay: Inhibition of mast cell degranulation was assessed in female albino rats at a dose of 45 umol/kg iv; assay type: functional
[3] = In vivo toxicity in mouse after oral administration with 10% aqueous acacia gum; assay type: organism-based
How it was run: (§2)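 Female albino mice, 20-30 g. Compound given orally as solution or suspension in 10% aqueous acacia gum, 10 animals per dose. Deaths recorded over 7 days.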

Rattus norvegicus [4] = assay: Rat PCA Test(50% inhibition of spot areas)in the female albino rats after oral administration in 10% aqueous acacia gum; value ranges from 110-212; assay type: functional; conditions: read-out: ID50 (the source's name)
How it was run: (§3)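 Female rats (200-250 g) were passively sensitized by ventral intradermal anti-egg-albumin antiserum. This was raised in rats by intramuscular 1% egg albumin plus ip H. pertussis vaccine, with serum taken at 12 days. After 24 h, groups of 10 were dosed orally with compound or vehicle (10 mL/kg). At 60 min, iv challenge used 0.3% egg albumin with 1% Evans blue. Blued areas were measured after 30 min.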

Rattus norvegicus [5] = assay: Rat PCA Test(50% inhibition of spot areas)in the female albino rats after (ip) administration in 10% aqueous acacia gum; value ranges from 57-142; assay type: functional; conditions: read-out: ID50 (the source's name)
How it was run: (§4)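 Female albino rats (200–250 g) received intradermal ventral injections of rat anti-egg-albumin antiserum; donors were raised with egg albumin im plus H. pertussis ip, and serum was taken at 12 days. 24 h later, compound was given ip in 10% acacia gum (10 mL/kg), 10 rats/group. Challenge 30 min later was iv 0.3% egg albumin plus 1% Evans blue. Blued areas were measured 30 min after challenge.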

Rattus norvegicus [6] = assay: Rat PCA Test(50% inhibition of spot areas)in the female albino rats after ip administration in 10% aqueous acacia gum; Value ranges from(26-134); assay type: functional; conditions: read-out: ID50 (the source's name)
How it was run: (§5)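 Antiserum came from female rats given 1% egg albumin in 0.9% NaCl intramuscularly plus Haemophilus pertussis vaccine (2 × 10^10 organisms) intraperitoneally, and was collected 12 days later. Recipient rats (200-250 g) got it intradermally at a ventral site. After 24 h, groups of 10 received vehicle or compound ip. At 30 min they were challenged iv with 0.3% egg albumin plus 1% Evans blue. Blued skin areas were measured 30 min later.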

[7] = In vivo toxic effect was determined in mouse after intraperitoneal administration with 10% aqueous acacia gum; value ranges from 0.39-0.70; assay type: toxicity, organism-based; conditions: ip
How it was run: (§6)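 Female albino mice (20-30 g), 10 animals per dose, dosed intraperitoneally with compound in solution or suspension; compounds tested as salts unless noted. Mortality was recorded over 7 days.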

[8] = In vivo toxic effect was determined in mouse after oral administration with 10% aqueous acacia gum; value ranges from 0.94-1.65; assay type: toxicity, organism-based; how it was run: as §2
[9] = In vivo toxic effect was determined in mouse after intraperitoneal administration with 10% aqueous acacia gum; value ranges from 0.54-0.99; assay type: toxicity, organism-based; conditions: ip; how it was run: as §6
[10] = In vivo toxic effect was determined in mouse after intraperitoneal administration with 10% aqueous acacia gum; value ranges from (0.47-0.85); assay type: toxicity, organism-based; conditions: ip; how it was run: as §6
Cavia porcellus [11] = assay: Antibronchospatic activity was determined by inhibition of histamine stimulated bronchospasm in guinea pigs after (iv) administration; assay type: functional, Bronchiole; how it was run: as §1
Rattus norvegicus [12] = assay: Rat PCA Test(50% inhibition of spot areas)in the female albino rats after ip administration in 10% aqueous acacia gum; assay type: functional; conditions: read-out: ID50 (the source's name); how it was run: as §5
[13] = In vivo toxic effect was determined in mouse after intraperitoneal administration with 10% aqueous acacia gum; value ranges from 0.92-1.65; assay type: toxicity, organism-based; conditions: ip; how it was run: as §6
[14] = In vivo toxic effect was determined in mouse after oral administration with 10% aqueous acacia gum; value ranges from 0.92-1.78; assay type: toxicity, organism-based; how it was run: as §2
Rattus norvegicus [15] = assay: Rat PCA Test(50% inhibition of spot areas)in the female albino rats after (ip) administration in 10% aqueous acacia gum; value ranges from 11-48; assay type: functional; conditions: read-out: ID50 (the source's name); how it was run: as §4
Rattus norvegicus [16] = assay: Inhibition of mast cell degranulation was assessed in female albino rats at a dose of 31 umol/kg iv; assay type: functional
Rattus norvegicus [17] = assay: Rat PCA Test(50% inhibition of spot areas)in the female albino rats after oral administration in 10% aqueous acacia gum; value ranges from 72-115; assay type: functional; conditions: read-out: ID50 (the source's name); how it was run: as §3
[18] = In vivo toxic effect was determined in mouse after oral administration with 10% aqueous acacia gum; value ranges from 0.41-0.93; assay type: toxicity, organism-based
[19] = In vivo toxic effect was determined in mouse after intraperitoneal administration with 10% aqueous acacia gum; value ranges from 0.28-0.52; assay type: toxicity, organism-based; conditions: ip; how it was run: as §6
Rattus norvegicus [20] = assay: Rat PCA Test(50% inhibition of spot areas)in the female albino rats after (ip) administration in 10% aqueous acacia gum; assay type: functional; conditions: read-out: ID50 (the source's name); how it was run: as §4
[21] = In vivo toxic effect was determined in mouse after intraperitoneal administration with 10% aqueous acacia gum; value ranges from 0.94-1.40; assay type: toxicity, organism-based; conditions: ip; how it was run: as §6
[22] = In vivo toxic effect was determined in mouse after oral administration with 10% aqueous acacia gum value ranges from 1.63-2.93; assay type: toxicity, organism-based
Rattus norvegicus [23] = assay: Rat PCA Test(50% inhibition of spot areas)in the female albino rats after oral administration in 10% aqueous acacia gum; assay type: functional; conditions: read-out: ID50 (the source's name); how it was run: as §3
[24] = In vivo toxic effect was determined in mouse after intraperitoneal administration with 10% aqueous acacia gum; value ranges from 0.66-1.99; assay type: toxicity, organism-based; conditions: ip; how it was run: as §6
[25] = In vivo toxic effect was determined in mouse after oral administration with 10% aqueous acacia gum; value ranges from 0.93-1.70; assay type: toxicity, organism-based; how it was run: as §2
Rattus norvegicus [26] = assay: Rat PCA Test(50% inhibition of spot areas)in the female albino rats after (ip) administration in 10% aqueous acacia gum; value ranges from 78-93; assay type: functional; conditions: read-out: ID50 (the source's name); how it was run: as §5
[27] = In vivo toxic effect was determined in mouse after intraperitoneal administration with 10% aqueous acacia gum; value ranges from 1.82-3.42; assay type: toxicity, organism-based; conditions: ip; how it was run: as §6
Rattus norvegicus [28] = assay: Rat PCA Test(50% inhibition of spot areas)in the female albino rats after (ip) administration in 10% aqueous acacia gum; value ranges from 99-415; assay type: functional; conditions: read-out: ID50 (the source's name); how it was run: as §5
Rattus norvegicus [29] = assay: Rat PCA Test(50% inhibition of spot areas)in the female albino rats after oral administration in 10% aqueous acacia gum; value ranges from 184-369; assay type: functional; conditions: read-out: ID50 (the source's name); how it was run: as §3
Rattus norvegicus [30] = assay: Inhibition of mast cell degranulation was assessed in female albino rats at a dose of 65 umol/kg iv; assay type: functional
[31] = In vivo toxic effect was determined in mouse after intraperitoneal administration with 10% aqueous acacia gum; value ranges from 0.48-0.77; assay type: toxicity, organism-based; conditions: ip; how it was run: as §6
Rattus norvegicus [32] = assay: Rat PCA Test(50% inhibition of spot areas)in the female albino rats after (ip) administration in 10% aqueous acacia gum; value ranges from 45-69; assay type: functional; conditions: read-out: ID50 (the source's name); how it was run: as §4
Rattus norvegicus [33] = assay: Rat PCA Test(50% inhibition of spot areas)in the female albino rats after oral administration in 10% aqueous acacia gum; value ranges from 80-141; assay type: functional; conditions: read-out: ID50 (the source's name); how it was run: as §3
[34] = In vivo toxic effect was determined in mouse after oral administration with 10% aqueous acacia gum; value ranges from 1.23-1.71; assay type: toxicity, organism-based; how it was run: as §2

Q: Which ID75 (Cavia porcellus [1]) does the source give for `CC(=O)Nc1ccc(NC(=O)CCN2CCN(c3ccccn3)CC2)cc1.Cl.Cl` here?
A: Its ID75 is 0.97 µM/kg.

Q: What about the inhibition in vivo at 45 µmol/kg (Rattus norvegicus [2]) of the same compound?
A: Its inhibition in vivo at 45 µmol/kg is 29%.

Q: What about the LD50 [3] of the same compound?
A: The LD50 was greater than 6810 µmol/kg.

Q: And the ED50 (Rattus norvegicus [4])?
A: Its ED50 is 153 µmol/kg.

Q: And the ED50 (Rattus norvegicus [5])?
A: Its ED50 is 90 µmol/kg.

Q: Which ID75 (Cavia porcellus [1]) does the source give for `Cc1cc([N+](=O)[O-])cc(C)c1C(=O)NCCN1CCN(c2ccccn2)CC1.Cl.Cl` here?
A: Its ID75 is 4.6 µM/kg.

Q: And the ED50 (Rattus norvegicus [6])?
A: Its ED50 is 78 µmol/kg.

Q: What about the LD50 [7] of the same compound?
A: The LD50 was 530 µmol/kg.

Q: For `CC(=O)c1cccc(NC(=O)CCN2CCN(c3ccccn3)CC2)c1.Cl.Cl`, which ID75 (Cavia porcellus [1]) is on record?
A: Its ID75 is 0.2 µM/kg.

Q: What about the LD50 [8] of the same compound?
A: Its LD50 is 1110 µmol/kg.

Q: And the LD50 [9]?
A: Its LD50 is 680 µmol/kg.

Q: Which results are given for `CCCCOc1cc(C(=O)NCCN2CCN(c3ccccn3)CC2)c2ccccc2n1.Cl.Cl`?
A: LD50 [10]: 540 µmol/kg; ID75 (Cavia porcellus [11]): 8.15 µM/kg; ED50 (Rattus norvegicus [12]): > 175 µmol/kg

Q: What does the source list for `Nc1ccc(NC(=O)CCN2CCN(c3ccccn3)CC2)cc1`?
A: LD50 [13]: 1110 µmol/kg; ID75 (Cavia porcellus [1]): 0.02 µM/kg; LD50 [14]: 1290 µmol/kg; ED50 (Rattus norvegicus [15]): 23 µmol/kg; inhibition in vivo at 31 µmol/kg (Rattus norvegicus [16]): 84%; ED50 (Rattus norvegicus [17]): 91 µmol/kg

Q: Which results are given for `Cl.Cl.N#Cc1ccc(NC(=O)CCN2CCN(c3ccccn3)CC2)cc1`?
A: ID75 (Cavia porcellus [1]): 0.64 µM/kg; LD50 [18]: 620 µmol/kg; LD50 [19]: 390 µmol/kg; ED50 (Rattus norvegicus [20]): > 39 µmol/kg

Q: What does the source list for `CC(C)Sc1ccc(NC(=O)CCN2CCN(c3ccccn3)CC2)cc1`?
A: ID75 (Cavia porcellus [1]): 0.8 µM/kg; LD50 [21]: 1140 µmol/kg; LD50 [22]: 2180 µmol/kg; ED50 (Rattus norvegicus [23]): > 221 µmol/kg; ED50 (Rattus norvegicus [20]): > 120 µmol/kg

Q: Which results are given for `Cl.Cl.O=C(CCN1CCN(c2ccccn2)CC1)Nc1c(Cl)cccc1Cl`?
A: ID75 (Cavia porcellus [1]): 0.4 µM/kg; LD50 [24]: 800 µmol/kg; LD50 [25]: 1240 µmol/kg; ED50 (Rattus norvegicus [26]): 85 µmol/kg

Q: With `COc1cccc(N2CCN(CCC(=O)Nc3ccccc3[N+](=O)[O-])CC2)n1.Cl` as the compound, how does the ID75 (Cavia porcellus [1]) read?
A: Its ID75 is 0.52 µM/kg.

Q: And the ED50 (Rattus norvegicus [20])?
A: Its ED50 is greater than 237 µmol/kg.

Q: What about the LD50 [3] of the same compound?
A: The LD50 was greater than 7100 µmol/kg.

Q: Which results are given for `Cl.Cl.NC(=O)CCN1CCN(c2ccccn2)CC1`?
A: ID75 (Cavia porcellus [1]): 2.47 µM/kg; LD50 [27]: 2440 µmol/kg; ED50 (Rattus norvegicus [28]): 203 µmol/kg; ED50 (Rattus norvegicus [29]): 260 µmol/kg; inhibition in vivo at 65 µmol/kg (Rattus norvegicus [30]): 23%

Q: With `COc1cccc(N2CCN(CCC(=O)Nc3ccc(N)cc3)CC2)n1.Cl.Cl` as the compound, how does the LD50 [31] read?
A: Its LD50 is 530 µmol/kg.

Q: And the ID75 (Cavia porcellus [1])?
A: Its ID75 is 0.4 µM/kg.

Q: What about the ED50 (Rattus norvegicus [32]) of the same compound?
A: Its ED50 is 56 µmol/kg.

Q: And the ED50 (Rattus norvegicus [33])?
A: Its ED50 is 106 µmol/kg.

Q: And the LD50 [34]?
A: Its LD50 is 1600 µmol/kg.
